Experimental data: ChEMBL document CHEMBL1828552, “Synthesis and studies of novel 2-(4-cyano-3-trifluoromethylphenyl amino)-4-(quinoline-4-yloxy)-6-(piperazinyl/piperidinyl)-s-triazines as potential antimicrobial, antimycobacterial and anticancer agents” (2011)
Values after ≈ are worked out from the molar mass of the structure shown.

What was measured:
[1] = tested on: Staphylococcus aureus; assay: Antibacterial activity against 10^5 CFU/mL Staphylococcus aureus MTCC 96 after 24 hrs by disc diffusion technique; format: functional
Procedure, shortened: (§1)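 Disc diffusion on Mueller–Hinton agar poured 5 mm deep. The surface was swabbed with a 10⁵ CFU/mL […] suspension. Filter-paper discs 6.25 mm in diameter were soaked in compound in DMSO and placed on the agar. Plates were incubated 24 h at 37 ± 1 °C, and the inhibition zone was measured in mm. A DMSO disc served as blank.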

[2] = tested on: Staphylococcus aureus; assay: Antibacterial activity against 10^5 CFU/mL Staphylococcus aureus MTCC 96 after 24 hrs by agar streak dilution method; format: functional; conditions: MTCC 96, 24 h
Procedure, shortened: (§2)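 Agar streak dilution. Stock 100 µg/mL in DMSO; graded amounts were mixed into molten nutrient agar and poured at 4–5 mm depth. Plates carried serial dilutions over […]. About 10⁵ CFU/mL of each bacterium was applied, and plates were incubated at 37 ± 1 °C for 24 h. MIC was read from the dilution series.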

[3] = tested on: Bacillus cereus; assay: Antibacterial activity against 10^5 CFU/mL Bacillus cereus MTCC 619 after 24 hrs by disc diffusion technique; format: functional; procedure, shortened: as §1
[4] = tested on: Bacillus cereus; assay: Antibacterial activity against 10^5 CFU/mL Bacillus cereus MTCC 619 after 24 hrs by agar streak dilution method; format: functional; conditions: MTCC 619, 24 h; procedure, shortened: as §2
[5] = tested on: DU-145; assay: Cytotoxicity against […] human DU145 cells after 48 hrs by SRB assay; format: functional; conditions: DU-145, 48 h
Procedure, shortened: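 SRB assay in DU-145 cells grown in RPMI 1640 with 10% FBS and 2 mM L-glutamine. Cells were plated and held 24 h before addition of four 10-fold concentrations. After 48 h, cells were TCA-fixed, stained with 0.4% SRB and read at 540 nm. GI50, TGI and LC50 were derived against time-zero and control wells; each value is the mean of three experiments.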

[6] = tested on: Escherichia coli; assay: Antibacterial activity against 10^5 CFU/mL Escherichia coli MTCC 739 after 24 hrs by disc diffusion technique; format: functional; procedure, shortened: as §1
[7] = tested on: Escherichia coli; assay: Antibacterial activity against 10^5 CFU/mL Escherichia coli MTCC 739 after 24 hrs by agar streak dilution method; format: functional; conditions: MTCC 739, 24 h; procedure, shortened: as §2
[8] = tested on: Pseudomonas aeruginosa; assay: Antibacterial activity against 10^5 CFU/mL Pseudomonas aeruginosa MTCC 741 after 24 hrs by disc diffusion technique; format: functional; procedure, shortened: as §1
[9] = tested on: Pseudomonas aeruginosa; assay: Antibacterial activity against 10^5 CFU/mL Pseudomonas aeruginosa MTCC 741 after 24 hrs by agar streak dilution method; format: functional; conditions: MTCC 741, 24 h; procedure, shortened: as §2
[10] = tested on: Klebsiella pneumoniae; assay: Antibacterial activity against 10^5 CFU/mL Klebsiella pneumoniae MTCC 109 after 24 hrs by disc diffusion technique; format: functional; procedure, shortened: as §1
[11] = tested on: Klebsiella pneumoniae; assay: Antibacterial activity against 10^5 CFU/mL Klebsiella pneumoniae MTCC 109 after 24 hrs by agar streak dilution method; format: functional; conditions: MTCC 109, 24 h; procedure, shortened: as §2
[12] = tested on: Salmonella typhi; assay: Antibacterial activity against 10^5 CFU/mL Salmonella typhi MTCC 733 after 24 hrs by disc diffusion technique; format: functional, Salmonella enterica subsp. enterica serovar Typhi
Procedure, shortened: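 Disc diffusion. Mueller-Hinton agar autoclaved 120 °C 30 min, poured 5 mm deep. Surface swabbed with 10⁵ CFU/mL suspension […]. 6.25 mm filter-paper discs soaked in compound in DMSO; DMSO-only disc as blank. Incubated 37 ± 1 °C, 24 h for bacteria or 48 h for fungi. Ciprofloxacin and ketoconazole discs as reference drugs. Inhibition zone measured in mm.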

[13] = tested on: Salmonella typhi; assay: Antibacterial activity against 10^5 CFU/mL Salmonella typhi MTCC 733 after 24 hrs by agar streak dilution method; format: functional, Salmonella enterica subsp. enterica serovar Typhi; conditions: Salmonella enterica, MTCC 733, 24 h
[14] = tested on: Proteus vulgaris; assay: Antibacterial activity against 10^5 CFU/mL Proteus vulgaris MTCC 1771 after 24 hrs by disc diffusion technique; format: functional; procedure, shortened: as §1
[15] = tested on: Proteus vulgaris; assay: Antibacterial activity against 10^5 CFU/mL Proteus vulgaris MTCC 1771 after 24 hrs by agar streak dilution method; format: functional; conditions: MTCC 1771, 24 h; procedure, shortened: as §2
[16] = tested on: Shigella flexneri; assay: Antibacterial activity against 10^5 CFU/mL Shigella flexneri MTCC 1457 after 24 hrs by disc diffusion technique; format: functional; procedure, shortened: as §1
[17] = tested on: Shigella flexneri; assay: Antibacterial activity against 10^5 CFU/mL Shigella flexneri MTCC 1457 after 24 hrs by agar streak dilution method; format: functional; conditions: MTCC 1457, 24 h; procedure, shortened: as §2
[18] = tested on: Aspergillus niger; assay: Antifungal activity against 10^5 CFU/mL Aspergillus niger MTCC 282 after 48 hrs by disc diffusion technique; format: functional
[19] = tested on: Aspergillus niger; assay: Antifungal activity against 10^5 CFU/mL Aspergillus niger MTCC 282 after 48 hrs by agar streak dilution method; format: functional; conditions: MTCC 282, 48 h
Procedure, shortened: (§3)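 Agar streak dilution for fungi. Stock 100 µg/mL in DMSO; graded amounts were mixed into molten Sabouraud dextrose agar and poured at 4–5 mm depth. Serial dilutions ran over […]. About 10⁵ CFU/mL inoculum was applied, with incubation at 37 ± 1 °C for 48 h. MIC was read from the dilution series.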

[20] = tested on: Aspergillus fumigatus; assay: Antifungal activity against 10^5 CFU/mL Aspergillus fumigatus MTCC 343 after 48 hrs by disc diffusion technique; format: functional
[21] = tested on: Aspergillus fumigatus; assay: Antifungal activity against 10^5 CFU/mL Aspergillus fumigatus MTCC 343 after 48 hrs by agar streak dilution method; format: functional; conditions: MTCC 343, 48 h; procedure, shortened: as §3
[22] = tested on: Aspergillus clavatus; assay: Antifungal activity against 10^5 CFU/mL Aspergillus clavatus MTCC 1323 after 48 hrs by disc diffusion technique; format: functional
[23] = tested on: Aspergillus clavatus; assay: Antifungal activity against 10^5 CFU/mL Aspergillus clavatus MTCC 1323 after 48 hrs by agar streak dilution method; format: functional; conditions: MTCC 1323, 48 h; procedure, shortened: as §3
[24] = tested on: Candida albicans; assay: Antifungal activity against 10^5 CFU/mL Candida albicans MTCC 183 after 48 hrs by disc diffusion technique; format: functional
[25] = tested on: Candida albicans; assay: Antifungal activity against 10^5 CFU/mL Candida albicans MTCC 183 after 48 hrs by agar streak dilution method; format: functional; conditions: MTCC 183, 48 h; procedure, shortened: as §3

N#Cc1ccc(Nc2nc(Oc3ccnc4ccccc34)nc(N3CCCCC3)n2)cc1C(F)(F)F
inhibition zone (IZ) [1]: 11 mm | MIC [2]: 100 µg/mL (≈ 203 µM) | inhibition zone (IZ) [3]: 14 mm | MIC [4]: 100 µg/mL (≈ 203 µM) | GI50 [5]: 94.9 µM | LC50 (concentration giving 50% net cell kill relative to time zero) [5]: > 100 µM | TGI [5]: > 100 µM | inhibition zone (IZ) [6]: <10 mm | MIC [7]: 100 µg/mL (≈ 203 µM) | inhibition zone (IZ) [8]: <10 mm | MIC [9]: 100 µg/mL (≈ 203 µM) | inhibition zone (IZ) [10]: 15 mm | MIC [11]: 100 µg/mL (≈ 203 µM) | inhibition zone (IZ) [12]: 12 mm | MIC [13]: 100 µg/mL (≈ 203 µM) | inhibition zone (IZ) [14]: 14 mm | MIC [15]: 100 µg/mL (≈ 203 µM) | inhibition zone (IZ) [16]: <10 mm | MIC [17]: 100 µg/mL (≈ 203 µM) | inhibition zone (IZ) [18]: 12 mm | MIC [19]: 100 µg/mL (≈ 203 µM) | inhibition zone (IZ) [20]: <10 mm | MIC [21]: 100 µg/mL (≈ 203 µM) | inhibition zone (IZ) [22]: 14 mm | MIC [23]: 100 µg/mL (≈ 203 µM) | inhibition zone (IZ) [24]: 12 mm | MIC [25]: 100 µg/mL (≈ 203 µM)

N#Cc1ccc(Nc2nc(Oc3ccnc4ccccc34)nc(N3CCOCC3)n2)cc1C(F)(F)F
inhibition zone (IZ) [1]: 14 mm | MIC [2]: 100 µg/mL (≈ 203 µM) | inhibition zone (IZ) [3]: <10 mm | MIC [4]: 100 µg/mL (≈ 203 µM) | GI50 [5]: 68.3 µM | LC50 (concentration giving 50% net cell kill relative to time zero) [5]: > 100 µM | TGI [5]: > 100 µM | inhibition zone (IZ) [6]: <10 mm | MIC [7]: 100 µg/mL (≈ 203 µM) | inhibition zone (IZ) [8]: <10 mm | MIC [9]: 100 µg/mL (≈ 203 µM) | inhibition zone (IZ) [10]: 14 mm | MIC [11]: 100 µg/mL (≈ 203 µM) | inhibition zone (IZ) [12]: 13 mm | MIC [13]: 100 µg/mL (≈ 203 µM) | inhibition zone (IZ) [14]: 16 mm | MIC [15]: 100 µg/mL (≈ 203 µM) | inhibition zone (IZ) [16]: <10 mm | MIC [17]: 100 µg/mL (≈ 203 µM) | inhibition zone (IZ) [18]: 13 mm | MIC [19]: 100 µg/mL (≈ 203 µM) | inhibition zone (IZ) [20]: <10 mm | MIC [21]: 100 µg/mL (≈ 203 µM) | inhibition zone (IZ) [22]: 13 mm | MIC [23]: 100 µg/mL (≈ 203 µM) | inhibition zone (IZ) [24]: 13 mm | MIC [25]: 100 µg/mL (≈ 203 µM)

N#Cc1ccc(Nc2nc(Oc3ccnc4ccccc34)nc(N3CCN(c4ccccc4)CC3)n2)cc1C(F)(F)F
inhibition zone (IZ) [1]: 14 mm | MIC [2]: 100 µg/mL (≈ 176 µM) | inhibition zone (IZ) [3]: <10 mm | MIC [4]: 100 µg/mL (≈ 176 µM) | GI50 [5]: > 100 µM | LC50 (concentration giving 50% net cell kill relative to time zero) [5]: > 100 µM | TGI [5]: > 100 µM | inhibition zone (IZ) [6]: <10 mm | MIC [7]: 100 µg/mL (≈ 176 µM) | inhibition zone (IZ) [8]: <10 mm | MIC [9]: 100 µg/mL (≈ 176 µM) | inhibition zone (IZ) [10]: <10 mm | MIC [11]: 100 µg/mL (≈ 176 µM) | inhibition zone (IZ) [12]: 13 mm | MIC [13]: 100 µg/mL (≈ 176 µM) | inhibition zone (IZ) [14]: 14 mm | MIC [15]: 100 µg/mL (≈ 176 µM) | inhibition zone (IZ) [16]: <10 mm | MIC [17]: 100 µg/mL (≈ 176 µM) | inhibition zone (IZ) [18]: <10 mm | MIC [19]: 100 µg/mL (≈ 176 µM) | inhibition zone (IZ) [20]: <10 mm | MIC [21]: 100 µg/mL (≈ 176 µM) | inhibition zone (IZ) [22]: <10 mm | MIC [23]: 100 µg/mL (≈ 176 µM) | inhibition zone (IZ) [24]: <10 mm | MIC [25]: 100 µg/mL (≈ 176 µM)

COc1cccc2c1C(=O)c1c(O)c3c(c(O)c1C2=O)C[C@@](O)(C(=O)CO)C[C@@H]3O[C@H]1C[C@H](N)[C@H](O)[C@H](C)O1 [DOXORUBICIN]
GI50 [5]: < 0.1 µM | TGI [5]: > 100 µM
